According to ChEMBL document CHEMBL4373708 (J Med Chem, 2019):
Calls of active or inactive are those of the source. The rule behind the calls is not given here.

Assays:
Pendrin (Mus musculus) = molecular target: T1, Pendrin (Mus musculus) (UniProt Q9R155); assay: Inhibition of mouse slc26a4 expressed in FRT cells co-expressing EYFP-H148Q/I152L/F46L assessed as reduction in protein-mediated chloride/iodide exchange at 10 uM preincubated for 10 mins followed by NaI-substituted PBS addition and measured by YFP-based fluorescence assay; assay type: cell-based
T1 sequence (whole entry): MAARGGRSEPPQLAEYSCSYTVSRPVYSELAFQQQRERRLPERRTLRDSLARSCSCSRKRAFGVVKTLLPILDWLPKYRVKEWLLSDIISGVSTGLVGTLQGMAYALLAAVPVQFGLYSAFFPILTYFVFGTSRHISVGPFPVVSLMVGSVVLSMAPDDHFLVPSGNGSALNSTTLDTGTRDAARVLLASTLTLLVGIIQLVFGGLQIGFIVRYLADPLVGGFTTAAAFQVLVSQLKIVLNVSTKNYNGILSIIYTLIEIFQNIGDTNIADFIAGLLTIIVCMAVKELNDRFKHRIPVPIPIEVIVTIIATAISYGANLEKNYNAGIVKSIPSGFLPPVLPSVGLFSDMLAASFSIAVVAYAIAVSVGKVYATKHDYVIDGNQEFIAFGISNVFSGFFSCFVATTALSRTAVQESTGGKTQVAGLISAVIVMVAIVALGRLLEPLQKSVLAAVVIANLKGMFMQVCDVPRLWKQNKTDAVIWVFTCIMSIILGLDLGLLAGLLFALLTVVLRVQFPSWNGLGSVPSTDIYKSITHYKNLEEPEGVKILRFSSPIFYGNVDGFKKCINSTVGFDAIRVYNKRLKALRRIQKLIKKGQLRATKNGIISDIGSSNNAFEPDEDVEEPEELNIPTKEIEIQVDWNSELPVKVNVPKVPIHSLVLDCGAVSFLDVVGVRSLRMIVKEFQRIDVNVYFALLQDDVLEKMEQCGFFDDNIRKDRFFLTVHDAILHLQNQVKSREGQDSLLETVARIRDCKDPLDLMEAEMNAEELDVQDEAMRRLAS
In short: (§1)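 FRT cells expressing the given slc26 transporter plus EYFP-H148Q/I152L/F46L were preincubated 10 min with 0 or 10 µM compound in PBS. Iodide-substituted PBS was then added (140 mM NaCl replaced by NaI). The rate of YFP fluorescence quenching gave chloride/iodide exchange.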

[1] = molecular target: T2, Solute carrier family 26 member 9 (Homo sapiens) (UniProt Q7LBE3); assay: Inhibition of human slc26a9 expressed in FRT cells co-expressing EYFP-H148Q/I152L/F46L assessed as reduction in protein-mediated chloride/iodide exchange at 10 uM preincubated for 10 mins followed by NaI-substituted PBS addition and measured by YFP-based fluorescence assay; assay type: cell-based; in short: as §1
T2 sequence (whole entry): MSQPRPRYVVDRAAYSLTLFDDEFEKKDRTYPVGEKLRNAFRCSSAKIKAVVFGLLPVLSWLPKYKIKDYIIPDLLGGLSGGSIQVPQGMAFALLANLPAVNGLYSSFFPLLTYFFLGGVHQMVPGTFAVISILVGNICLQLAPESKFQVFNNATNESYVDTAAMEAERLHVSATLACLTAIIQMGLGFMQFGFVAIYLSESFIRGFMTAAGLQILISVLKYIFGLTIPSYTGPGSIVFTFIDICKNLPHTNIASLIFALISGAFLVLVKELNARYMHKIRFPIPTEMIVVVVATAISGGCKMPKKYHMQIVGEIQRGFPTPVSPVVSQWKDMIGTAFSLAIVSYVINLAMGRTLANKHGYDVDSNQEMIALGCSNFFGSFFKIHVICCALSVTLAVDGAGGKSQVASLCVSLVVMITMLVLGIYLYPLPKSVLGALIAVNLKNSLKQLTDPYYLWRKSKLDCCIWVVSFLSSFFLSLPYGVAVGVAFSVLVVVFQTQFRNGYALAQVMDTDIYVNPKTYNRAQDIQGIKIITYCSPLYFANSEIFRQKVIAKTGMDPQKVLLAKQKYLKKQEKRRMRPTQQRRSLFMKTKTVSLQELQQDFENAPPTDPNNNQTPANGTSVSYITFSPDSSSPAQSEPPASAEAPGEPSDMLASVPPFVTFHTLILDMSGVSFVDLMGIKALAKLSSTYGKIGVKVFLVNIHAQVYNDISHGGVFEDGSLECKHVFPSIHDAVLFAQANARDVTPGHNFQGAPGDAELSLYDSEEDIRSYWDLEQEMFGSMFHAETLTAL

Chloride anion exchanger = molecular target: T3, Chloride anion exchanger (Mus musculus, UniProt Q9WVC8)
T3 sequence (Q9WVC8 whole entry): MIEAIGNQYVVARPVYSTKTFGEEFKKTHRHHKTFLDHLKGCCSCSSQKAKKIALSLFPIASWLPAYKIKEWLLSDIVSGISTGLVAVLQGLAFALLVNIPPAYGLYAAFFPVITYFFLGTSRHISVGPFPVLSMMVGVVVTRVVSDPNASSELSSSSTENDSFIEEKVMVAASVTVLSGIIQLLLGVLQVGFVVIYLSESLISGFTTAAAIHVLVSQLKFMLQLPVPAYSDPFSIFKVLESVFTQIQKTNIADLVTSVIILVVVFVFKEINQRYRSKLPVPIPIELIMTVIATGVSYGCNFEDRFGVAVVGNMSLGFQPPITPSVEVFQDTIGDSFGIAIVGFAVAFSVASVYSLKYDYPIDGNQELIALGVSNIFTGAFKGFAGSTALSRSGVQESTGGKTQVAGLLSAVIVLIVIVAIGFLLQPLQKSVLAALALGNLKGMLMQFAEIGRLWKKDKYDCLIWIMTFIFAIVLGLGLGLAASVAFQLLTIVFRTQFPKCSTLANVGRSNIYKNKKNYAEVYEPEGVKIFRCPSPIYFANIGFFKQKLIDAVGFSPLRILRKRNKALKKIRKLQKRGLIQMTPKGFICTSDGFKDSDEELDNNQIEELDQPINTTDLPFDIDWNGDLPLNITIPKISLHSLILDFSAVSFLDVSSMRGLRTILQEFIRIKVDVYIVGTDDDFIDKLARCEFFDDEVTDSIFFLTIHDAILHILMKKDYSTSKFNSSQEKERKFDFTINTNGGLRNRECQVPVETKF

Row | inhibition (Pendrin (Mus musculus)) | inhibition [1] | IC50 (Chloride anion exchanger) [nM] | Compound
1 | inactive | inactive | 35 | Cc1c(CC(=O)O)c(=O)oc2c(C)c(OCc3cccc(I)c3)ccc12
2 | inactive | inactive | 23 | Cc1c(CC(=O)O)c(=O)oc2c(C)c(OCc3cccc(C(F)(F)F)c3)ccc12
